The values below come from PMC6750927 (Science Advances, 2019).

In one test the target is Cdc37 R246A mutant (UniProt Q16543). Nature of the test: ITC. On the technique in general: In ITC the heat of successive injections is recorded.
Another test has as its target Cdc37, wild type (UniProt Q16543). The test can be described thus: ITC.
The target of the next test is Cdc37 Q208A mutant (UniProt Q16543). Nature of the test: ITC.
For another test, the target named is Hsp90 ATPase activity (Homo sapiens, UniProt P07900). The test can be described thus: Hsp90 ATPase assay. The class given is biochemical. The essentials:
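Hsp90 ATPase measured with an ADP Hunter Plus kit at 37°C. Compound, Hsp90 (5 μM as added) and ATP (100 μM as added) combined in equal parts for 1 h. Background taken without protein or compound; protein alone set as 100% activity. n = 3 wells, from three independent experiments.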

For the next test, the target named is Hsp90-Cdc37 PPI (Homo sapiens, UniProt P07900). Nature of the test: Hsp90-Cdc37 HTRF assay. The following applies: dose-dependent. The class given is binding. The method, boiled down: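 His-tagged Hsp90 and GST-tagged Cdc37 premixed at 80 nM final in PBS with 200 mM KF, pH 7.4. Twofold dilutions of test compound (seven concentrations) added for 1 h at 37°C. HTRF read at excitation 320 nm, emission 665 and 620 nm; ratio = (665/620) × 10,000. n = 3 wells, from three independent experiments.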
On the technique in general: In TR-FRET formats the signal depends on donor and acceptor labels being close together.

The next test addresses Hsp90 ATP binding site (Homo sapiens, UniProt P07900). The test can be described thus: ATP binding site competitive FP assay. The method, boiled down:
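Competition for the Hsp90 ATP site by fluorescence polarization with a fluorescein isothiocyanate–geldanamycin probe. Read at excitation 485 nm and emission 535 nm. Inhibition rate derived by a previously reported method. n = 3 wells, from three independent experiments.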

Chain of Cdc37, wild type (Q16543 whole entry): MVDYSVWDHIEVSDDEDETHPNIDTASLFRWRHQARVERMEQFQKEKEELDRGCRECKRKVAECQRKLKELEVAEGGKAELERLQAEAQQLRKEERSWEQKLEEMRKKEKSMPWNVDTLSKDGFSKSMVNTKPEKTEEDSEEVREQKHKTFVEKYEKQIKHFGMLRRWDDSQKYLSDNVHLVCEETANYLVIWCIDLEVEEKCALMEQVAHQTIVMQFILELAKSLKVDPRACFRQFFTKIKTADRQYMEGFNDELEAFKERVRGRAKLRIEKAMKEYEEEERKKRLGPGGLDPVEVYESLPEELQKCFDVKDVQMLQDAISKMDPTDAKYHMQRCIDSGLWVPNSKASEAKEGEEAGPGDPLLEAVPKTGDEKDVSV
Chain of Cdc37 Q208A mutant (Q16543 whole entry Q208A): as the sequence (Q16543 whole entry) above, with Q208A counted along it
Chain of Cdc37 R246A mutant (Q16543 whole entry R246A): as the sequence (Q16543 whole entry) above, with R246A counted along it

Usually Kd stands for the concentration at which binding is half-saturated. Consider “Heat shock protein 90 (Hsp90), wild type, His-tagged (from UniProt P07900 1-732) (natural protein)”, for which the Kd with Cdc37 R246A mutant was 6.02 µM; in the test with Cdc37, wild type, 2.17 µM; with Cdc37 Q208A mutant, 3.51 µM.

Broadly, the IC50 is the concentration that gives 50% inhibition. The low end stands for inhibition by little substance, the high end for a need for much substance. As for `CC(C)c1cc(C(=O)N2Cc3ccc(CN4CCN(C)CC4)cc3C2)c(O)cc1O` [AT13387], the IC50 against Hsp90 ATPase activity worked out at 0.16 µM; on Hsp90 ATP binding site it was 0.012 µM. Also, the “inhibition of Hsp90-Cdc37 binding (IC50)” value on Hsp90-Cdc37 PPI is reported as “no activity”.

“Hsp90 Y61A mutant (from UniProt P07900 1-732) (natural protein)”: the dissociation constant (Kd) with Cdc37, wild type is 6.85 µM.

In the test with Cdc37, wild type, “Hsp90 R46A mutant (from UniProt P07900 1-732) (natural protein)” showed a dissociation constant (Kd) of 8.85 µM.
